Laboratory results published in the EternaBench riboswitch data.

Tested on: MS2 coat protein
Experiment: apparent Kd, MS2 coat protein; higher = weaker binding; RNA-MaP array; FMN 200 µM where present
In short: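 Stalled E. coli RNA polymerase transcribed the designs on Illumina sequencing-chip clusters. SNAP-549-labelled MS2 coat protein was titrated from 0.7 or 1.5 nM, doubling to 3 µM, without and then with constant ligand, in 100 mM Tris-HCl pH 7.5, 80 mM KCl, 4 mM MgCl2, BSA, DTT, yeast tRNA and Tween-20. Per-cluster binding curves were fitted to green signal normalised to red-channel RNA signal and control-cluster median Fmax. The apparent Kd is the median of the filtered fits.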

[1] = designed as: ON switch for flavin mononucleotide, no ligand
[2] = ligand present: flavin mononucleotide, designed as: ON switch for flavin mononucleotide
[3] = designed as: OFF switch for flavin mononucleotide, no ligand
[4] = ligand present: flavin mononucleotide, designed as: OFF switch for flavin mononucleotide

GGAUUUGUUCCAAUUUCGGUGAGUAAGGAUAUGCAUGGCAUACAUGAGGAUCACCCAUGUUGUCGGCAGAAGGUGCCACAACGU
apparent Kd [1]: 0.0594 µM | apparent Kd [2]: 0.0152 µM

GGAUUUUACUAGUUUUCUAAACAUGAGGAUCACCCAUGUUUUUAGGAUAUCAGCGUGAAACACGCUGAGAAGGAAGAACAAUCC
apparent Kd [3]: 0.0157 µM | apparent Kd [4]: 0.0182 µM

GGCAAUAUGUAGGAUAUCGUAUCGGAAACGAUACGAGAAGGGCAAACAUGAGGAUCACCCAUGUUCCUUAAGCC
apparent Kd [3]: 0.015 µM | apparent Kd [4]: 0.0174 µM

GGCAGCGGACAAGGAUAUAAGACGCAGACCAAAUUAGAAGGUGUUAUCUGGCAAUGCGAAAGCAGACAUGAGGAUCACCCAUGU
apparent Kd [1]: 0.0663 µM | apparent Kd [2]: 0.0651 µM

GGCAUAAACGAGGAUAUCGUAUCGGAAACGAUACGAGAAGGUGUAACAUGAGGAUCACCCAUGUUCCUCAAGCC
apparent Kd [3]: 0.0367 µM | apparent Kd [4]: 0.0348 µM

GGCAUACAUGAGGAUCACCCAUGUUCAACCUAGAUAGGAUAUGGGCCUCUUGUAUUAGGCCCAGAAGGAUCUGUAA
apparent Kd [1]: 0.103 µM | apparent Kd [2]: 0.0296 µM

GGCCUACGAGGAUAUCGCUAGCGGGACAUGAGGAUCACCCAUGUGUCGGACCGCGUCAUGCGAGAAGGUGUAAUGA
apparent Kd [3]: 0.0176 µM | apparent Kd [4]: 0.0184 µM

GGCGAACAGGCUAACAUGAGGAUCACCCAUGUGGACUCAUGGUAGGAUAUCGGGAAGGAGGAAACCGAGAAGGGCCGGUGAGCA
apparent Kd [1]: 0.202 µM | apparent Kd [2]: 0.0436 µM

GGCGAACAGGCUAACAUGAGGAUCACCCAUGUGGACUCAUGGUAGGAUAUCGGGAAGGAGGAAACCGAGAAGGGCCGGUGAGCC
apparent Kd [1]: 0.061 µM | apparent Kd [2]: 0.0341 µM

GGCGGAGUAGGAUAUACAUGAGGAUCACCCAUGUAACCUGAUGGCGUAGGUCUUCUAUGUAGAAGGGCUACGCC
apparent Kd [3]: 0.0174 µM | apparent Kd [4]: 0.0167 µM

GGCGGGCGAAACAUGAGGAUCACCCAUGUGUUAUAAUUAAUAUAGGAUAUGUUUAUACUUUUUGGGCAGAAGGAUGCGCCUGCC
apparent Kd [1]: 0.0978 µM | apparent Kd [2]: 0.0675 µM

GGCGGUCGGGAGGAUAUUCGGGCUGUUUGGCUUGGAGAAGGCUCGACAUGAGGAUCACCCAUGUUAGUGUUCUU
apparent Kd [3]: 0.0739 µM | apparent Kd [4]: 0.506 µM

GGCUACGUUUCGUAGCAGUGUCAUCGAGAAGGCCCUGACAUGAGGAUCACCCAUGUUGUUACAUGGGAGGAUAUCGAUGAUACC
apparent Kd [1]: 0.0121 µM | apparent Kd [2]: 0.00527 µM

GGCUACGUUUCGUAGCAGUGUCAUCGAGAAGGCCCUGACAUGAGGAUCACCCAUGUUGUUACAUGGGAGGAUAUCGAUGAUACG
apparent Kd [1]: 0.0121 µM | apparent Kd [2]: 0.00496 µM

GGCUAGGACAGAGGAUAUACGUGCUAGAGAUACUAGCAAAAUUUCCUCACAUGAGGAUCACCCAUGUAGAAGGCUGUCCUAUCG
apparent Kd [3]: 0.0184 µM | apparent Kd [4]: 0.458 µM

GGGAAACAUGAGGAUCACCCAUGUCAGGAUAUGAUACUAUGUACUUCGGUACAUAGUAUCAGAAGGGACAUCAU
apparent Kd [3]: 0.0738 µM | apparent Kd [4]: 0.204 µM

GGGAAGUGAGGAUAUGCUGCUCGUCACUUGCGUGAUGAGUAGCAGAAGGUACAUGAGGAUCACCCAUGUAAAAA
apparent Kd [3]: 0.0296 µM | apparent Kd [4]: 0.019 µM

GGGAGACAUGAGGAUCACCCAUGUGAAAACGUGCGAGGAUAUCUAUGGAAACCAUACUGUAGAGAAGGCGUUUGUC
apparent Kd [1]: 0.0884 µM | apparent Kd [2]: 0.0466 µM

GGGAGACAUGAGGAUCACCCAUGUGAAAACGUGGCAGGAUAUGCAUGGAAACCAUACUGUGCAGAAGGGCCUUGUC
apparent Kd [1]: 0.0605 µM | apparent Kd [2]: 0.0331 µM

GGGAGUGGAGGGAAUAACAUGAGGAUCACCCAUGUAUGGGAGAGAAGGCAGGUCGGAGGGCGAUCUGAGGAUAUUUAGACUCCU
apparent Kd [1]: 0.0125 µM | apparent Kd [2]: 0.0103 µM

GGGCAUAAUACAUGAGGAUCACCCAUGUCAGAAAGGGUAAUCAGAAGGUACUAUUAGAGAAAGAGUAAGGAUAUGAAUAUGCCC
apparent Kd [1]: 0.973 µM | apparent Kd [2]: 0.103 µM

GGGCCGUAGUAGAAGGGAUAUACGAUAGGUAUAUCAGGAUAUACAUGAGGAUCACCCAUGUUCUUACAGUGAUAGUCCUCCCUA
apparent Kd [3]: 0.0284 µM | apparent Kd [4]: 0.0658 µM

GGGCGGCGAGGAUAUGCAGGGCGGGCGCGCGGGCGCGCGCGACAUGAGGAUCACCCAUGUAGAAGGCGCCGGGC
apparent Kd [3]: 0.0191 µM | apparent Kd [4]: 0.129 µM

GGGCUCGGAGGAUAUACAAUGGGCCCGGGAAACCGGGCCCUACAUGAGGAUCACCCAUGUAGAAGGUCGGGCUC
apparent Kd [3]: 0.0164 µM | apparent Kd [4]: 0.0248 µM

GGGCUCGGUGUGAGGAUAUUGGGUCUGAAAGGGCUCGAGAAGGCACAUGAGGAUCACCCAUGUAAGCUGGGUCU
apparent Kd [3]: 0.0427 µM | apparent Kd [4]: 0.0373 µM

GGGCUCGUCGUAAACGACAUGAGGAUCACCCAUGUUGGGCACAGAAGGGCCUUCAUUCGGAUCAGGCAGGAUAUGUAUCUAACA
apparent Kd [3]: 0.00509 µM | apparent Kd [4]: 0.00532 µM

GGGUAAAUCGGAGGAUAUCAUGUAAAUACAUGAGGAUCACCCAUGUCGAUGGAGACAUCGGAGAUUGAGAAGGCCGAUGUACCG
apparent Kd [1]: 0.175 µM | apparent Kd [2]: 0.00942 µM

GGGUAACAUGAGGAUCACCCAUGUGAGGAUAUUCUAGGGAUGGAAGCUCGGCCGGCCAGGAGAAGGUACUAAAG
apparent Kd [3]: 0.044 µM | apparent Kd [4]: 0.048 µM

GGGUACAUCGGAGGAUAUCAUGUAAAUACAUGAGGAUCACCCAUGUCAAUGGAGACAUCGGAGAUUGAGAAGGCCGAUGUACCG
apparent Kd [1]: 0.0861 µM | apparent Kd [2]: 0.34 µM

GGGUACAUCGGAGGAUAUCAUGUAAAUACAUGAGGAUCACCCAUGUCGAUGGAGACAUCGGAGAUUGAGAAGGCCGAUGUACAG
apparent Kd [1]: 0.146 µM | apparent Kd [2]: 0.00838 µM

GGGUACAUCGGAGGAUAUCAUGUAAAUACAUGAGGAUCACCCAUGUCGAUGGAGACAUCGGUGAUUGAGAAGGCCGAUGUACCG
apparent Kd [1]: 0.0148 µM | apparent Kd [2]: 0.09 µM

GGGUACAUGAGGAUCACCCAUGUAACGUGGAUAAGCUAUAAUAGAAGGAUAAGAGGAGAUGAGGUAUAGGAUAUAUCAUGGGUG
apparent Kd [3]: 0.0427 µM | apparent Kd [4]: 0.0171 µM

GGGUACAUGGGAGGAUAUGGGAUGAUAACAUGAGGAUCACCCAUGUUAAAGAUGCCGAGAGGCAACUAGAAGGCCCAUGUACCG
apparent Kd [1]: 0.44 µM | apparent Kd [2]: 0.0592 µM

GGGUACUAGGGAGGAUAUGGGAAGAUACAUGAGGAUCACCCAUGUUUAAGAAUGCCGAGAGGCAACUAGAAGGCCCUAGUACCU
apparent Kd [1]: 0.428 µM | apparent Kd [2]: 0.0197 µM

GGGUGACAUGAGGAUCACCCAUGUCAGGAUAUGGGCCCGGGUUUGAAAGGGCCCGGGCCCAGAAGGGACUGCCC
apparent Kd [3]: 0.0553 µM | apparent Kd [4]: 0.127 µM

GGGUGGCGUAGAGGAUAUGUGGUACAUGAGGAUCACCCAUGUGCAUAUGAUGUUCAUGUUUAUGUAUAGAAGGCUACGUCGCUA
apparent Kd [1]: 0.0261 µM | apparent Kd [2]: 0.0364 µM

GGGUGGCGUAGAGGAUAUGUGUUACAUGAGGAUCACCCAUGUGCAUAUGAUGUUCGUGUGUAUGCAUAGAAGGCUACGUCGCUA
apparent Kd [1]: 0.222 µM | apparent Kd [2]: 0.125 µM

GGGUGGCGUAGAGGAUAUGUGUUACAUGAGGAUCACCCAUGUGCAUAUGAUGUUCGUGUGUGUGUAUAGAAGGCUACGUCGCUA
apparent Kd [1]: 0.0144 µM | apparent Kd [2]: 0.0177 µM

GGUAAGAAGUGCGUGAGCUACUUGAGAAGGCGACAUGAGGAUCACCCAUGUCUGUUCCUCAAGUUCGAGGAUAUCAGGUAGUUG
apparent Kd [3]: 0.00742 µM | apparent Kd [4]: 0.00906 µM

GGUAAGAUGCAGAAGGUGUUAGCUAGAGCUACGACAUGAGGAUCACCCAUGUACUAGAAACAGUACAAGGAUAUGCAUCUUACU
apparent Kd [1]: 0.0189 µM | apparent Kd [2]: 0.00653 µM

GGUACCAACACAGGAUAUGCUUUCCUUUGGGAAGCAGAAGGGUGAAACAUGAGGAUCACCCAUGUGGUGCCAGGGCGUGAGCCC
apparent Kd [1]: 1.36 µM | apparent Kd [2]: 0.0795 µM

GGUACCAUCACAGGAUAUCGUAUCCUUUGGGUACGAGAAGGGUGAUAACAUGAGGAUCACCCAUGUGGUACCGGGCGUGAGCCC
apparent Kd [1]: 1.34 µM | apparent Kd [2]: 0.323 µM

GGUACCAUGUAGAAGGCAGAUCUGAUUCAGAUCUGAGGAUAUACAUGAGGAUCACCCAUGUAAAGGCACCGCACGAGAGUGCAA
apparent Kd [3]: 0.0324 µM | apparent Kd [4]: 0.108 µM

GGUACCUUCACAGGAUAUGCUAUCCUUUGGGUAGCAGAAGGGUGAUAACAUGAGGAUCACCCAUGUGGUACCGGGCGUGAGCCC
apparent Kd [1]: 1.18 µM | apparent Kd [2]: 0.109 µM

GGUACUCAAAGAGUACCAAUACGAACAUGAGGAUCACCCAUGUAGGAUAUGCUACUCAAAGAGUAGCAGAAGGACAUGUGCAUA
apparent Kd [3]: 0.0221 µM | apparent Kd [4]: 0.135 µM

GGUACUCAAAGAGUACCAAUACGAACAUGAGGAUCACCCAUGUAGGAUAUGCUACUCAAAGAGUAGCAGAAGGAUAUGUGCCUA
apparent Kd [3]: 0.0147 µM | apparent Kd [4]: 0.0154 µM

GGUACUCAAAGAGUACCAAUACGAACAUGAGGAUCACCCAUGUAGGAUAUGCUACUCAAAGAGUAGCAGAAGGAUAUGUGUCUA
apparent Kd [3]: 0.0165 µM | apparent Kd [4]: 0.0175 µM

GGUACUCAAAGAGUACCAAUACGAACAUGAGGAUCACCCAUGUAGGAUAUUCUACUCAAAGAGUAGCAGAAGGACAUGUGCCUA
apparent Kd [3]: 0.0108 µM | apparent Kd [4]: 0.0131 µM

GGUCCACGAGGAUAUCGAUUUUAGUACAUGAGGAUCACCCAUGUUGUCCAGGUUUCGAUUCGAGAAGGCGUGGGCC
apparent Kd [3]: 0.0222 µM | apparent Kd [4]: 0.0246 µM

GGUCGUCAAGUCAGGAUAUCGUAUAGUAGAUAUAACGAGAAGGGACAUGAGGAUCACCCAUGUCGUCUCAUCAG
apparent Kd [3]: 0.019 µM | apparent Kd [4]: 0.029 µM

GGUCGUCUCAUUAACAUGAGGAUCACCCAUGUCAAAAGACAUGAGGAUAUGGAUCCUAAUUGGAUCCAGAAGGCAUGGACGACC
apparent Kd [1]: 1.11 µM | apparent Kd [2]: 0.0604 µM

GGUCUACAUGAGGAUCACCCAUGUCAGGAUAUCGUGUGUUUUUUUUCGGCCGCGCGUGCGAGAAGGGACGUCUU
apparent Kd [3]: 0.0176 µM | apparent Kd [4]: 0.0181 µM

GGUCUUCAAGUCAGGAUAUCGUCUGGUCGGUCUGGCGAGAAGGGACAUGAGGAUCACCCAUGUCGUCUCAUCAG
apparent Kd [3]: 0.0255 µM | apparent Kd [4]: 0.0402 µM

GGUGAAGCAGGAUAUGUGCCAAUAUACAUGAGGAUCACCCAUGUCAUGUAGGAACUGCGUAUAGAAGGGCUUCACC
apparent Kd [3]: 0.0376 µM | apparent Kd [4]: 0.0635 µM

GGUGAGAGCAAGGAUAUGCAGAAGUGAGAAAGUGCAGAAGGUGCUACAUGAGGAUCACCCAUGUUGGAUGUGUU
apparent Kd [3]: 0.0371 µM | apparent Kd [4]: 0.0491 µM
